Entries after “also recorded” stand apart in the source; their conditions may differ.
What was measured:
[1] = target: T1, MAGL (Mus musculus, UniProt O35678); assay: Competitive ABPP; format: biochemical; details: for inhibition of MAGL by competitive ABPP: 30 min
T1 sequence (O35678 1-303): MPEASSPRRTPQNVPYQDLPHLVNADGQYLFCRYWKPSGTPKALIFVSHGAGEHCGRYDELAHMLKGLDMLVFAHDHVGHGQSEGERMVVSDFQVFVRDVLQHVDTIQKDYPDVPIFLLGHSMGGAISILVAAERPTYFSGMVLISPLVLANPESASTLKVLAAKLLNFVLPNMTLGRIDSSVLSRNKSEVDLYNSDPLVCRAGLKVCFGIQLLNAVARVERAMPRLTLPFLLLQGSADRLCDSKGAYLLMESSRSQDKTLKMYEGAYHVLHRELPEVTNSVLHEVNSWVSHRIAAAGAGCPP

[2] = system: brain levels of 2-AG, arachidonic acid, NAEs, MAGs; assay: Measurement of brain lipids in treated mice; format: in vivo, mouse
[3] = system: mice; assay: Formalin test; format: in vivo, mouse
How it was run: (§1)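 Test compound was given in 4:1 v/v PEG300:Tween80 at 4 μl g-1: i.p. for tail immersion and acetic acid stretching; p.o. in PEG300 for formalin phase 1 (40 mg kg-1). Rimonabant was given in 18:1:1 saline:ethanol:alkamuls-620. Vehicle and rimonabant-pretreated groups were compared; mean ± SEM, n = 6-14 mice per group.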

[4] = Time course of JZL184 in mouse brain; format: in vivo; details: C57Bl/6J
[5] = system: interstitial brain levels of 2-AG and AEA; assay: In vivo microdialysis, nucleus accumbens, neuronal depolarization; design: species or system mouse; details: 10 mg kg^-1 i.p.
How it was run: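 Male C57Bl/6 mice received test compound at t = -60 min. Dialysate was sampled from nucleus accumbens. Depolarization was by perfusion with high potassium/calcium artificial CSF at t = 0-90 min. […] Mean ± SEM; n = 8 treated, 6 vehicle.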

[6] = target: T2, FAAH (Mus musculus, UniProt O08914); assay: FAAH activity of brain membranes from treated mice; format: in vivo
T2 sequence (O08914 1-579): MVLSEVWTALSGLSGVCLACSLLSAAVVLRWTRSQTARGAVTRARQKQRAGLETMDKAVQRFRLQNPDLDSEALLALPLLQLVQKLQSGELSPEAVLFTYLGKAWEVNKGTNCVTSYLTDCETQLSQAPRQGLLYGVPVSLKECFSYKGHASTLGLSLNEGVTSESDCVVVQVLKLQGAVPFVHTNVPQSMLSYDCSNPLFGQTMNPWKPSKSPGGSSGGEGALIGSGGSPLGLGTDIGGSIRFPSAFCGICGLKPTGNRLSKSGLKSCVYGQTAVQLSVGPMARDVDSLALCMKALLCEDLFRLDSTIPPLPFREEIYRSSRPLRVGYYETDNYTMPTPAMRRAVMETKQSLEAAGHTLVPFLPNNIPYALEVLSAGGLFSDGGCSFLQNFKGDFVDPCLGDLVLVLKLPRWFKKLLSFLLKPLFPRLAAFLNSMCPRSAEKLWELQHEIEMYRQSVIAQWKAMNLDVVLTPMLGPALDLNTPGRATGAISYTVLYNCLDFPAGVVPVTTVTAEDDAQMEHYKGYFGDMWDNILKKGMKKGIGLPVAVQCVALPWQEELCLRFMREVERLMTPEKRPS
How it was run: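 Male C57Bl/6J mice (6-8 weeks, 20-26 g) dosed i.p. in 4:1 v/v PEG300:Tween80, with vehicle-only controls. Killed by decapitation under isoflurane 0.5-24 h later; brain hemisected and flash frozen, one half used for membrane proteomes. FAAH activity measured by gel competitive ABPP, FP-biotin ABPP-MudPIT and LC-MS oleamide hydrolysis. Means ± SEM, n = 3-5 mice per group.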

[7] = target: T1, MAGL; assay: MAGL activity of brain membranes from treated mice; format: in vivo; details: 16 mg kg^-1 i.p., 4 h
[8] = system: mice; assay: Locomotor activity; format: in vivo, mouse
How it was run: (§2)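 Measured as part of the cannabinoid tetrad test in mice. Test compound was dissolved in 4:1 v/v PEG300:Tween80 by vortexing, sonication and gentle heating, and given i.p. at 4 μl g-1 body weight; vehicle-only group as control. Rimonabant, where used, was given in 18:1:1 v/v/v saline:ethanol:alkamuls-620.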

[9] = system: mice; assay: Tail immersion test of acute thermal pain sensation; format: in vivo, mouse
How it was run: as §1

[10] = system: brain serine hydrolases; assay: Other brain serine hydrolase activities from treated mice; format: in vivo, mouse; details: 16 mg kg^-1, 4 h
How it was run: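 Male C57Bl/6J mice (6-8 weeks, 20-26 g) given 16 mg kg-1 i.p. in 4:1 v/v PEG300:Tween80 or vehicle alone. At 4 h, killed by decapitation under isoflurane; brain half flash frozen for protein work. Brain membrane proteomes underwent competitive ABPP with the biotinylated FP probe, then MudPIT identification of serine hydrolase activities relative to vehicle. n = 3-5 mice per group.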

[11] = system: mice; assay: Catalepsy bar test and overt behaviour; format: in vivo, mouse
How it was run: as §2

[12] = system: CB1 receptors; assay: CB1 receptor binding assay, cerebellar membranes; details: JZL184 0.001-10 µM
[13] = target: CB2 receptors (Homo sapiens, UniProt P34972); assay: CB2 receptor binding assay, CB2 transfected CHO cell membranes; details: JZL184 0.0005-5 µM
CB2 receptors, sequence (P34972 whole entry): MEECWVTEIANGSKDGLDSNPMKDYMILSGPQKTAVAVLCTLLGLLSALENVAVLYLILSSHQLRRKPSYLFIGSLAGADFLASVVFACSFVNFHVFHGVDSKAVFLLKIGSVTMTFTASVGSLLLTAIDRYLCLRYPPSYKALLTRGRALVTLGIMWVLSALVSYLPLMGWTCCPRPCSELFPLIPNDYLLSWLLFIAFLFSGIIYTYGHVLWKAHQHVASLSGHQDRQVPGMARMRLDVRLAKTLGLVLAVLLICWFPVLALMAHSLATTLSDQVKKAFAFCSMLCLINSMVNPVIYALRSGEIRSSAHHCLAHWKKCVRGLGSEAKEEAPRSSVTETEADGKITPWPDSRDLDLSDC

[14] = system: mice; assay: Acetic acid writhing; format: in vivo, mouse
How it was run: as §1

[15] = system: mice; assay: Rectal temperature; format: in vivo, mouse
How it was run: as §2

[16] = target: T3, ABHD6 (Mus musculus, UniProt Q8R2Y0); assay: Competitive ABPP; format: biochemical; details: for inhibition of ABHD6 by competitive ABPP: mouse brain membrane proteome, 30 min, Fig. 1b
T3 sequence (Q8R2Y0 1-336): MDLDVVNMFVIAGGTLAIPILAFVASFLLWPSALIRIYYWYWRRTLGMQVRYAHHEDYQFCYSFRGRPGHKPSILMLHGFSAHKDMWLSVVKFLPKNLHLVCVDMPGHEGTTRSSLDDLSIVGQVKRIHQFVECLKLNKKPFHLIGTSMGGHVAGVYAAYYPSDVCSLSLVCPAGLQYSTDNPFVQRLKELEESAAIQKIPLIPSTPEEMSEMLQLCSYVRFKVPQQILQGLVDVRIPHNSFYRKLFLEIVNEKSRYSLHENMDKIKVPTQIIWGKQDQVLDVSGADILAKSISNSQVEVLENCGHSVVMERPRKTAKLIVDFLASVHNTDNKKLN
How it was run: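 Mouse brain membrane proteome at 1 mg ml-1 in PBS, preincubated with test compound (1 nM to 10 μM) for 30 min at 37°C, then FP-rhodamine (2 μM final) for 30 min at room temperature. Quenched in SDS loading buffer and boiled 5 min at 90°C. Run on SDS-PAGE with in-gel fluorescence scanning; DMSO-only proteome served as control.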

[17] = target: T2, FAAH; assay: Competitive ABPP; format: biochemical; details: for inhibition of FAAH by competitive ABPP: mouse brain membrane proteome, 30 min, Fig. 1b
How it was run: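 Mouse brain membrane proteome (1 mg ml-1 in PBS) preincubated with test compound (1 nM to 10 μM) for 30 min at 37°C, then FP-rhodamine (2 μM final) for 30 min at room temperature, quenched, SDS-PAGE, in-gel fluorescence; DMSO control. kobs [I]-1: proteome with 0.01-15 μM for 10-40 min at 37°C, aliquots FP-rhodamine-labelled 2 min every 10 min; FAAH band density fit exponentially for pseudo-first-order constants.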

[18] = system: MAGL; details: cited from earlier work
[19] = cited from earlier work
[20] = mouse brain membrane proteome, Fig. 1b
[21] = 16 mg kg^-1 i.p., wild-type / CB1+/+ mice
[22] = brain membrane proteome, FP-rhodamine labeling
[23] = rimonabant 3 mg kg^-1 pre-treatment

COc1ccc(C(O)(c2ccc(OC)cc2)C2CCN(C(=O)Oc3ccc([N+](=O)[O-])cc3)CC2)cc1 [JZL175]
selectivity for MAGL over FAAH and ABHD6 by competitive ABPP [1, 20]: exhibited selectivity for MAGL over both FAAH and ABHD6

O=C(Oc1ccc([N+](=O)[O-])cc1)N1CCC(C(O)(c2ccc3c(c2)OCO3)c2ccc3c(c2)OCO3)CC1 [JZL184]
elevation of brain 2-AG above control levels ([2]; 16 mg kg^-1 i.p., for at least 8 h): 7-9 fold | elevation of brain 2-AG (summary statement) ([2]; administration to mice): 8 fold | elevation of brain 2-AG levels above baseline ([2]; higher doses (up to 40 mg kg^-1 i.p.), 4 h): 8-10 fold | period for which elevated brain 2-AG levels were maintained ([2]; single dose): at least 8 h | antinociception in formalin test, phase 1 ([3]; 40 mg kg^-1 p.o.): antinociceptive effects | antinociception in formalin test, phase 2 ([3]; 40 mg kg^-1 p.o.): antinociceptive effects | analgesic activity in formalin test ([3]; text: 16 mg kg^-1, 2 h): significant analgesic activity | half-life [4]: ~7 h | baseline interstitial levels of 2-AG (before depolarization) ([5]; 1 h prior to depolarization): did not observe changes | interstitial brain levels of 2-AG following neuronal depolarization ([5]; nucleus accumbens): dramatically elevated | interstitial brain levels of AEA ([5]; nucleus accumbens): did not affect; also recorded: no significant alteration | inhibition of brain FAAH by ABPP-MudPIT ([6]; 16 mg kg^-1, 4 h): partial inhibition | brain FAAH blockade, maximum at any time point ([6]; 16 mg kg^-1 i.p., 0.5-24 h): ≤ 70% | blockade of brain MAGL activity (competitive ABPP, ABPP-MudPIT) [7]: near-complete blockade | residual brain 2-AG hydrolysis activity [7]: 15 % of control | hypomotility in CB1^-/- mice ([8]; 16 mg kg^-1 i.p., CB1^-/- mice): did not produce significant hypomotility, hypothermia, or analgesia | hypomotility [8, 21]: hypomotility | antinociception in tail immersion test ([9]; 16 mg kg^-1 i.p., 2 h, wild-type / CB1+/+ mice): significant analgesic activity; also recorded: antinociceptive effects | effect on other brain serine hydrolases by ABPP-MudPIT [10]: none of the other ∼40 brain serine hydrolases profiled by ABPP-MudPIT were significantly affected | catalepsy in the bar test ([11]; 16 mg kg^-1 i.p.): did not, however, induce catalepsy; also recorded: did not develop catalepsy | overt posture and appearance (spontaneous limb splaying) ([11]; JZL184-treated mice): appeared generally normal | interaction with CB1 receptors (displacement of 3H-rimonabant) [12]: did not interact | interaction with CB2 receptors (radioligand displacement) [13]: did not interact | antinociception in acetic acid writhing test ([14]; 16 mg kg^-1, 2 h): significant analgesic activity; also recorded: antinociceptive effects | hypothermia in CB1^-/- mice ([15]; 16 mg kg^-1 i.p., CB1^-/- mice): did not produce significant hypomotility, hypothermia, or analgesia | hypothermia [15, 21]: significant hypothermia | blockade of MAGL activity by competitive ABPP ([1]; as low as 50 nM JZL184, 30 min preincubation): Near-complete blockade | kobs [I]^-1 for MAGL [1, 22]: 4400 M⁻¹ s⁻¹ | concentration at which inhibition of ABHD6 is observed by competitive ABPP ([16]; 30 min preincubation): 10 µM | concentration at which inhibition of FAAH is observed by competitive ABPP ([17]; 30 min preincubation): 10 µM | kobs [I]^-1 for FAAH [17, 22]: 13 M⁻¹ s⁻¹

CCCCC/C=C\C/C=C\C/C=C\C/C=C\CCCCN1C(=O)C=CC1=O [NAM]
selectivity for MAGL over FAAH and other serine hydrolases [18]: some selectivity | potentiation of pharmacological effects of 2-AG in vivo [19]: potentiate the pharmacological effects of 2-AG

NC(=O)c1cccc(-c2cccc(OC(=O)NC3CCCCC3)c2)c1 [URB597, reference compound]
brain 2-AG or arachidonic acid levels ([2]; URB597 10 mg kg^-1 i.p.): without altering | brain anandamide and other NAEs ([2]; URB597 10 mg kg^-1 i.p.): significant elevations | brain FAAH activity ([6]; URB597 10 mg kg^-1 i.p.): completely inhibited

CN(Cc1cccc(-c2ccncc2)c1)C(=O)Oc1ccc([N+](=O)[O-])cc1 [WWL98]
inhibition of MAGL by competitive ABPP [1, 20]: inhibited | inhibition of ABHD6 by competitive ABPP [16]: inhibited | inhibition of FAAH by competitive ABPP [17]: inhibited

O=C(Oc1ccc([N+](=O)[O-])cc1)N1CCN(C(c2ccc(F)cc2)c2ccc(F)cc2)CC1 [WWL152]
inhibition of MAGL by competitive ABPP [1, 20]: preserve potency | inhibition of ABHD6 by competitive ABPP [16]: preserve potency | inhibition of FAAH by competitive ABPP [17]: greatly reducing activity for FAAH

COc1ccc(C(c2ccc(OC)cc2)N2CCN(C(=O)Oc3ccc([N+](=O)[O-])cc3)CC2)cc1 [WWL162]
inhibition of MAGL by competitive ABPP [1, 20]: preserve potency | inhibition of ABHD6 by competitive ABPP [16]: preserve potency | inhibition of FAAH by competitive ABPP [17]: greatly reducing activity for FAAH

Cc1c(C(=O)NN2CCCCC2)nn(-c2ccc(Cl)cc2Cl)c1-c1ccc(Cl)cc1 [rimonabant, reference compound]
blockade of JZL184 effect in formalin test [3, 23]: blocked | effect of rimonabant on its own on movement ([8]; rimonabant 3 mg kg^-1): significant reductions in movement | blockade of JZL184-induced immobility [8, 23]: partial blockade | blockade of JZL184 effect in tail immersion test [9, 23]: blocked | blockade of JZL184 effect in acetic acid writhing test [14, 23]: blocked | blockade of hypothermic effect of JZL184 [15, 23]: completely blocked

— PMC2605181 (Nature chemical biology, 2008)
